# Measured values taken from ChEMBL document CHEMBL1649343, “Pulicatins A-E, neuroactive thiazoline metabolites from cone snail-associated bacteria” (J Nat Prod, 2010).
# Activity calls are given as the source filed them. The rule behind the calls is not given here.
# Tests used:
# [1] = target: Histamine H1 receptor (Homo sapiens) (UniProt P35367); experiment: Binding affinity to human histamine H1 receptor by radioligand displacement assay
# [2] = target: 5-hydroxytryptamine receptor 2B (Mus musculus) (UniProt Q02152); experiment: Increase of 5HT2B receptor-mediated KCL-induced intracellular calcium influx in mouse DRG neurons at 20 ug/ml; assay type: functional, cell-based
# Sequence of 5-hydroxytryptamine receptor 2B (Mus musculus) (Q02152 whole entry): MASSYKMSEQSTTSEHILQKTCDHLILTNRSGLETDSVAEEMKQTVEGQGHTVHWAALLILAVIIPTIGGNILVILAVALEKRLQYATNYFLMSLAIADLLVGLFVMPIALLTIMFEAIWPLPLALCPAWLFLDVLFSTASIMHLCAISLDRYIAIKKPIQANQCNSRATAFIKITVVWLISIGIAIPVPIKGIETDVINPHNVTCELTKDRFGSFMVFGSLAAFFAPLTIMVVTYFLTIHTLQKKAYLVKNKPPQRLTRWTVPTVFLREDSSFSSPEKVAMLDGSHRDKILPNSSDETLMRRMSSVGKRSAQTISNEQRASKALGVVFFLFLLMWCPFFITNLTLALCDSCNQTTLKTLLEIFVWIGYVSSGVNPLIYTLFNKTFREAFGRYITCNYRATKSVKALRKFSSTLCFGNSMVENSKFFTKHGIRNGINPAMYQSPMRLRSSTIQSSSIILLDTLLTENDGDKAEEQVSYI
# In short: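 Dorsal root ganglia cells from the cervical and lumbar regions of mice were loaded with Fura-2 AM and imaged individually by fluorescence microscopy at 20 to 25 °C. After baseline, cells were given 25 mM KCl and washed. After return to baseline, compound was applied at 20 µg/mL, then replaced with 25 mM KCl while intracellular Ca2+ was monitored.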
# [3] = target: Kappa-type opioid receptor (Homo sapiens) (UniProt P41145); experiment: Binding affinity to human kappa opioid receptor by radioligand displacement assay
# Sequence of Kappa-type opioid receptor (Homo sapiens) (P41145 whole entry): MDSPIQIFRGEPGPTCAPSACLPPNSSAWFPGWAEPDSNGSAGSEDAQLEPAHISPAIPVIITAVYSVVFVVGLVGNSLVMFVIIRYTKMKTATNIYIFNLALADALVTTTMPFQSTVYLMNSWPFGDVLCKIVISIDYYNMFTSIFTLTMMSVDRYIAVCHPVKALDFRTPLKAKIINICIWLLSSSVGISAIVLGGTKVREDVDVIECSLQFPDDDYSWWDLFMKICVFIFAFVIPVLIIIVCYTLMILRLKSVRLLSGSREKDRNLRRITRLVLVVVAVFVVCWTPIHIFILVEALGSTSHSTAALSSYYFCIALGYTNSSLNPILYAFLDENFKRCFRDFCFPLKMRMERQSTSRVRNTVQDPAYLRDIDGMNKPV
# Homo sapiens [4] = species: Homo sapiens; experiment: Selectivity ratio of Ki for human 5HT4 receptor to Ki for human 5HT2B receptor
# Homo sapiens [5] = species: Homo sapiens; experiment: Selectivity ratio of Ki for human 5HT2A receptor to Ki for human 5HT2B receptor
# Homo sapiens [6] = species: Homo sapiens; experiment: Selectivity ratio of Ki for human 5HT5A receptor to Ki for human 5HT2B receptor
# Homo sapiens [7] = species: Homo sapiens; experiment: Selectivity ratio of Ki for human 5HT3 receptor to Ki for human 5HT2B receptor
# Homo sapiens [8] = species: Homo sapiens; experiment: Selectivity ratio of Ki for human 5HT6 receptor to Ki for human 5HT2B receptor
# [9] = target: 5-hydroxytryptamine receptor 2A (Homo sapiens) (UniProt P28223); experiment: Binding affinity to human 5HT2A receptor at 10 uM by radioligand displacement assay
# Sequence of 5-hydroxytryptamine receptor 2A (Homo sapiens) (P28223 whole entry): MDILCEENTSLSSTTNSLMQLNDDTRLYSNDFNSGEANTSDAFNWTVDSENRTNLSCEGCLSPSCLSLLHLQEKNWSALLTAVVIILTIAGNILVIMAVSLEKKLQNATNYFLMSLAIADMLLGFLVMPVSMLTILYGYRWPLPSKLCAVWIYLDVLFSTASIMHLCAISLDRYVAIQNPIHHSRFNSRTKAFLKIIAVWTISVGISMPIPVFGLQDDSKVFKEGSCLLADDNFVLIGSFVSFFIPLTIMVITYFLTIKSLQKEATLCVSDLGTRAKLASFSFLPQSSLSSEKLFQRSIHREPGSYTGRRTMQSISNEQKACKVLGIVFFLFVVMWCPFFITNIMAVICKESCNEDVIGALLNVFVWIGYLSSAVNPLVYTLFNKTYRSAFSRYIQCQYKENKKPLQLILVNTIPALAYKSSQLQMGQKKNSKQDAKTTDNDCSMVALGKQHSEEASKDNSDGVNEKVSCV
# In short: (§1)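 Primary screen run by the PDSP/NIMH across a 46-target panel. Each compound was tested at a final concentration of 10 µM by radioligand displacement, and initial hits were obtained from this screen.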
# [10] = target: 5-hydroxytryptamine receptor 7 (Homo sapiens) (UniProt P34969); experiment: Binding affinity to human 5HT7 receptor at 10 uM by radioligand displacement assay; in short: as §1
# Sequence of 5-hydroxytryptamine receptor 7 (Homo sapiens) (P34969 whole entry): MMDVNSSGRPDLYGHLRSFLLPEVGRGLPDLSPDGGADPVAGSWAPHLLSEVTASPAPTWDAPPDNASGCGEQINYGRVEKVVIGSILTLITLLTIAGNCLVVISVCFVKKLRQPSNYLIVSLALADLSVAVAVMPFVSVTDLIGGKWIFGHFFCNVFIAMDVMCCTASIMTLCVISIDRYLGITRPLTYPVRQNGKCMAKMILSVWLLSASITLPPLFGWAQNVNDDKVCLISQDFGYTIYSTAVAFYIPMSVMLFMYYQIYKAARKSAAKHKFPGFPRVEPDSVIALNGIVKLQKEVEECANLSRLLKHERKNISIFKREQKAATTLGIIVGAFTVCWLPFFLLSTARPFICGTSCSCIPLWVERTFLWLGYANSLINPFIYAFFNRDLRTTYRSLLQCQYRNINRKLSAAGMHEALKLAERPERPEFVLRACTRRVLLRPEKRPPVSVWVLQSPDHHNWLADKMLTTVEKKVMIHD
# [11] = target: 5-hydroxytryptamine receptor 1D (Homo sapiens) (UniProt P28221); experiment: Binding affinity to human 5HT1D receptor at 10 uM by radioligand displacement assay; in short: as §1
# Sequence of 5-hydroxytryptamine receptor 1D (Homo sapiens) (P28221 whole entry): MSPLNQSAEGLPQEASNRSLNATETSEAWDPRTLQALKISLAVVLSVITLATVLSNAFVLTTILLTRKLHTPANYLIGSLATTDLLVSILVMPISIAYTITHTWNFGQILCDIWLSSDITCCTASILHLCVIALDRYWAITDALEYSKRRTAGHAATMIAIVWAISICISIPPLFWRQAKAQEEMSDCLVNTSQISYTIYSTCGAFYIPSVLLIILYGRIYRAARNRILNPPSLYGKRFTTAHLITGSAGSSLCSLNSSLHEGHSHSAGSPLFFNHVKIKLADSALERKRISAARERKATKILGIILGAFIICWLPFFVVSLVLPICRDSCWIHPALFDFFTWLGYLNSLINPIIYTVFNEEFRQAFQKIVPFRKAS
# [12] = target: T1, 5-hydroxytryptamine receptor 1A (Homo sapiens) (UniProt P08908); experiment: Binding affinity to human 5HT1A receptor at 10 uM by radioligand displacement assay; in short: as §1
# T1 sequence (whole entry): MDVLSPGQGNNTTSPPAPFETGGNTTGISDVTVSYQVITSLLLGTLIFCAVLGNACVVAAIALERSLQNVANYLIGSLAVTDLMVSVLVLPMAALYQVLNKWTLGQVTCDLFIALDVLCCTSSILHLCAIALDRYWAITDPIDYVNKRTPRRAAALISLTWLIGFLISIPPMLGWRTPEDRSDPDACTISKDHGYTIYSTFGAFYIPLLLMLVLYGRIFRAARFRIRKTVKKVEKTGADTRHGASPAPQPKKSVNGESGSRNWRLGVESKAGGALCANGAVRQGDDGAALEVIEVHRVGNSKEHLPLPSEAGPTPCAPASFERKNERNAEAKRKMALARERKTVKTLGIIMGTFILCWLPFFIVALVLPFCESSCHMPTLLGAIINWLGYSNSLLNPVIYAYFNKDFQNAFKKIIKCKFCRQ
# [13] = target: T2, 5-hydroxytryptamine receptor 2C (Homo sapiens) (UniProt P28335); experiment: Binding affinity to human 5HT2C receptor at 10 uM by radioligand displacement assay; in short: as §1
# T2 sequence (whole entry): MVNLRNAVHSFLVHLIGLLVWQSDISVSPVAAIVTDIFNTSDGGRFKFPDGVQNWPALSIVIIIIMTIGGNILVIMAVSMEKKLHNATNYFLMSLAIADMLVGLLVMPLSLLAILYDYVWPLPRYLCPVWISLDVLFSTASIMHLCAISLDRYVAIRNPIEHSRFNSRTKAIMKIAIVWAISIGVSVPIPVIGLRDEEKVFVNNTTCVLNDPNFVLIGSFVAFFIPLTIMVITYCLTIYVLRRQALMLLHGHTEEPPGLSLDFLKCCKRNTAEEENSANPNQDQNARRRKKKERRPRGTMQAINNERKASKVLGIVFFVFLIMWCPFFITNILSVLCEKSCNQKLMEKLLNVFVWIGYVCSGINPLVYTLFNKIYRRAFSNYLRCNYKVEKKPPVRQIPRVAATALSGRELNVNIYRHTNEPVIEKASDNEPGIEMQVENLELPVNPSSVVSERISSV
# Homo sapiens [14] = species: Homo sapiens; experiment: Selectivity ratio of Ki for human 5HT1E receptor to Ki for human 5HT2B receptor
# [15] = target: 5-hydroxytryptamine receptor 1B (Homo sapiens) (UniProt P28222); experiment: Binding affinity to human 5HT1B receptor at 10 uM by radioligand displacement assay; in short: as §1
# Sequence of 5-hydroxytryptamine receptor 1B (Homo sapiens) (P28222 whole entry): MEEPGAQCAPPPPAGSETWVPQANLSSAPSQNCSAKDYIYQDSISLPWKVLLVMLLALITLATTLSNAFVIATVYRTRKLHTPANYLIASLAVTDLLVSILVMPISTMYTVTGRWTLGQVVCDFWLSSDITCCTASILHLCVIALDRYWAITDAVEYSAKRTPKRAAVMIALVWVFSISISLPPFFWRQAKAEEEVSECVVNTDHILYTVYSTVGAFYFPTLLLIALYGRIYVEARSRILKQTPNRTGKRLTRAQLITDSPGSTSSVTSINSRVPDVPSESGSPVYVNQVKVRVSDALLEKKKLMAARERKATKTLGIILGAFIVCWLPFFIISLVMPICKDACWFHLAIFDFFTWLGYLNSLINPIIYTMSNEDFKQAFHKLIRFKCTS
# Homo sapiens [16] = species: Homo sapiens; experiment: Selectivity ratio of Ki for human 5HT1B receptor to Ki for human 5HT2B receptor
# [17] = target: 5-hydroxytryptamine receptor 1E (Homo sapiens) (UniProt P28566); experiment: Binding affinity to human 5HT1E receptor at 10 uM by radioligand displacement assay; in short: as §1
# Sequence of 5-hydroxytryptamine receptor 1E (Homo sapiens) (P28566 whole entry): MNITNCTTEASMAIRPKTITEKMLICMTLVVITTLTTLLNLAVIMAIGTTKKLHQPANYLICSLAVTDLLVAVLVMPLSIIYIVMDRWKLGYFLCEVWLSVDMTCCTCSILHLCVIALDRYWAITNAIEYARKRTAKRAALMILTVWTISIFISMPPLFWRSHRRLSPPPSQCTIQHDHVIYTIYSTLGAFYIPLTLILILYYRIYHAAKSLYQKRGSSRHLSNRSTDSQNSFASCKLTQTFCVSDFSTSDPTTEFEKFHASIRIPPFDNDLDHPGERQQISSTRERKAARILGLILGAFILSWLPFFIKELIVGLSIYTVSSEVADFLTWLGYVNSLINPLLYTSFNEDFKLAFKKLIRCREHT
# [18] = target: 5-hydroxytryptamine receptor 5A (Homo sapiens) (UniProt P47898); experiment: Binding affinity to human 5HT5A receptor at 10 uM by radioligand displacement assay; in short: as §1
# Sequence of 5-hydroxytryptamine receptor 5A (Homo sapiens) (P47898 whole entry): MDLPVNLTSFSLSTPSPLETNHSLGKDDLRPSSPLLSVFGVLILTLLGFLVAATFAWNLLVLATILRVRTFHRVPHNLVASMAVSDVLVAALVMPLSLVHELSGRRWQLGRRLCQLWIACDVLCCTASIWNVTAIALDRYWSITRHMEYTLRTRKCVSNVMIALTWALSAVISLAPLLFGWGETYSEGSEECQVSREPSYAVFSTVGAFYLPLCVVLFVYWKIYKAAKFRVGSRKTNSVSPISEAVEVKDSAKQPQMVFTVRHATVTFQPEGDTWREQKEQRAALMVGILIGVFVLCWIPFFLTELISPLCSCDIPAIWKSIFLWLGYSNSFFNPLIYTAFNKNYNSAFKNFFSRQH
# Homo sapiens [19] = species: Homo sapiens; experiment: Selectivity ratio of Ki for human 5HT1D receptor to Ki for human 5HT2B receptor
# [20] = target: 5-hydroxytryptamine receptor 4 (Homo sapiens) (UniProt Q13639); experiment: Binding affinity to human 5HT4 receptor at 10 uM by radioligand displacement assay; in short: as §1
# Sequence of 5-hydroxytryptamine receptor 4 (Homo sapiens) (Q13639 whole entry): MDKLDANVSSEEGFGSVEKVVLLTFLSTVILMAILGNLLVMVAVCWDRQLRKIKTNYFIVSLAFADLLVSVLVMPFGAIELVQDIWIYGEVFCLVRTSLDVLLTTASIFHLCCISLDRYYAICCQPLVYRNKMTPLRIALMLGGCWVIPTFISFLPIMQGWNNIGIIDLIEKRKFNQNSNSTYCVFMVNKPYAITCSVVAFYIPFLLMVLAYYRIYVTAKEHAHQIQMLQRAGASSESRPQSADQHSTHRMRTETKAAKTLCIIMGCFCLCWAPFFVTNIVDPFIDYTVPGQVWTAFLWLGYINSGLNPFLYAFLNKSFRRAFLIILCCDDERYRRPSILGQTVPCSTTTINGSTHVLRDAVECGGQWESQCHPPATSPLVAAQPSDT
# Homo sapiens [21] = species: Homo sapiens; experiment: Selectivity ratio of Ki for human 5HT7 receptor to Ki for human 5HT2B receptor
# Homo sapiens [22] = species: Homo sapiens; experiment: Selectivity ratio of Ki for human 5HT1A receptor to Ki for human 5HT2B receptor
# Homo sapiens [23] = species: Homo sapiens; experiment: Selectivity ratio of Ki for human 5HT2C receptor to Ki for human 5HT2B receptor
# [24] = target: T3, 5-hydroxytryptamine receptor 3A (Homo sapiens) (UniProt P46098); experiment: Binding affinity to human 5HT3 receptor at 10 uM by radioligand displacement assay; in short: as §1
# T3 sequence (whole entry): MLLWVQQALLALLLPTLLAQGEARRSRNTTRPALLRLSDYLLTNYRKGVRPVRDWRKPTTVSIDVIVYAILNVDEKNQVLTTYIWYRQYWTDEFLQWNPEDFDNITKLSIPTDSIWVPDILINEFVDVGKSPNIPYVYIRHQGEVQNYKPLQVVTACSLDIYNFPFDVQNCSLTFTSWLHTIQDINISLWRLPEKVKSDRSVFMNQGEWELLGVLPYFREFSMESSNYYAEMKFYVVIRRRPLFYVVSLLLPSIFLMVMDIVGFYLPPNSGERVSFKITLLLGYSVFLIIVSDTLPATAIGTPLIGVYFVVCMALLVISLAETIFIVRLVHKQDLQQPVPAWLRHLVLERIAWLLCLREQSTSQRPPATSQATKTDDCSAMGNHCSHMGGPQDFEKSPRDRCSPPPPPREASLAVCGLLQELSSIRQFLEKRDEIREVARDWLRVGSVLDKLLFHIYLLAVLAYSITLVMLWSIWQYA
# [25] = target: 5-hydroxytryptamine receptor 6 (Homo sapiens) (UniProt P50406); experiment: Binding affinity to human 5HT6 receptor at 10 uM by radioligand displacement assay; in short: as §1
# Sequence of 5-hydroxytryptamine receptor 6 (Homo sapiens) (P50406 whole entry): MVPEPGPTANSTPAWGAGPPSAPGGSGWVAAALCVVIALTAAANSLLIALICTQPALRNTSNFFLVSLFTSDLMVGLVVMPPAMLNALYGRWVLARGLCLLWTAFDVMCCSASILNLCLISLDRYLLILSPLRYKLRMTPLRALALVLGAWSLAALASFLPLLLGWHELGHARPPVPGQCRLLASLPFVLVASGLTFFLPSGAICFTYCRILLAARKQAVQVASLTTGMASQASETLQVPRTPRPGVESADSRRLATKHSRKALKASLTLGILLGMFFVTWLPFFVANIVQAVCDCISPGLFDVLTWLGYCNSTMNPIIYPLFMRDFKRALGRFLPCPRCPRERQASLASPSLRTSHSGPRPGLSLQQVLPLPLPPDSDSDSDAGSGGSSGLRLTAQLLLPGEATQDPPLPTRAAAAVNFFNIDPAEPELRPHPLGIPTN
# Sequence of Histamine H1 receptor (Homo sapiens) (P35367 whole entry): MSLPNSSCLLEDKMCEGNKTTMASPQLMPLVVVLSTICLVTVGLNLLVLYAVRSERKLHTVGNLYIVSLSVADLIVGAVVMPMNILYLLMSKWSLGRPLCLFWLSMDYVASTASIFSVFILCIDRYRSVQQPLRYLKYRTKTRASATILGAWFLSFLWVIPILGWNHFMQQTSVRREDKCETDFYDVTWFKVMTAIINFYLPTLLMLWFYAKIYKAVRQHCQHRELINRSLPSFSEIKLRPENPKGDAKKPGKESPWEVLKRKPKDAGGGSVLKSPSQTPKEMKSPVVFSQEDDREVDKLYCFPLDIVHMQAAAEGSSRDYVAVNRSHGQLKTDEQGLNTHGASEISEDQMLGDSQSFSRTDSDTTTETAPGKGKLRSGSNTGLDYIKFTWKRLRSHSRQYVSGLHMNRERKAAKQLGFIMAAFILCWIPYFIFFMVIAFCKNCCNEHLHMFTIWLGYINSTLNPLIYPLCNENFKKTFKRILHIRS
smiles,measurement,setting,value
NC(=O)c1csc(-c2ccccc2O)n1,Activity,[1],517 nM
NC(=O)C1CSC(c2ccccc2O)=N1 (stereo not drawn),Activity,[1],678 nM
same,Activity,[2],Active
same,Activity,[3],3.71 µM
OC[C@@H]1CSC(c2ccccc2O)=N1,Activity,[2],Active
C[C@@H]1SC(c2ccccc2O)=N[C@@H]1CO,Ratio Ki,Homo sapiens [4],20
same,Ratio Ki,Homo sapiens [5],20
same,Ratio Ki,Homo sapiens [6],20
same,Ratio Ki,Homo sapiens [7],20
same,Ratio Ki,Homo sapiens [8],20
same,Activity,[9],inactive
same,Activity,[10],inactive
same,Activity,[11],inactive
same,Activity,[12],inactive
same,Activity,[2],inactive
same,Activity,[13],inactive
same,Ratio Ki,Homo sapiens [14],20
same,Activity,[15],inactive
same,Ratio Ki,Homo sapiens [16],20
same,Activity,[17],inactive
same,Activity,[18],inactive
same,Ratio Ki,Homo sapiens [19],20
same,Activity,[20],inactive
same,Ratio Ki,Homo sapiens [21],20
same,Ratio Ki,Homo sapiens [22],20
same,Ratio Ki,Homo sapiens [23],20
same,Activity,[24],inactive
same,Activity,[25],inactive
